Test results taken from ChEMBL document CHEMBL2417458, “New potent and selective polyfluoroalkyl ketone inhibitors of GVIA calcium-independent phospholipase A2” (Bioorg Med Chem, 2013).

Legend:
[1] = target: T1, Phospholipase A2 group V (Homo sapiens) (UniProt P39877); assay: Inhibition of human group 5 secretory PLA2 at 0.091 mole fraction in mixed-micelles by modified Dole assay
T1 sequence (whole entry): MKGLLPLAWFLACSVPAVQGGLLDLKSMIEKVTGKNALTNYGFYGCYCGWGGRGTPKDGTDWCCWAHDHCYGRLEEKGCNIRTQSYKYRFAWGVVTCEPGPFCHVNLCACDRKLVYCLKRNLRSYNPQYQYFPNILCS

[2] = target: T2, Cytosolic phospholipase A2 (Homo sapiens) (UniProt P47712); assay: Inhibition of human group 4A cytosolic PLA2 at 0.091 mole fraction in mixed-micelles by modified Dole assay
T2 sequence (whole entry): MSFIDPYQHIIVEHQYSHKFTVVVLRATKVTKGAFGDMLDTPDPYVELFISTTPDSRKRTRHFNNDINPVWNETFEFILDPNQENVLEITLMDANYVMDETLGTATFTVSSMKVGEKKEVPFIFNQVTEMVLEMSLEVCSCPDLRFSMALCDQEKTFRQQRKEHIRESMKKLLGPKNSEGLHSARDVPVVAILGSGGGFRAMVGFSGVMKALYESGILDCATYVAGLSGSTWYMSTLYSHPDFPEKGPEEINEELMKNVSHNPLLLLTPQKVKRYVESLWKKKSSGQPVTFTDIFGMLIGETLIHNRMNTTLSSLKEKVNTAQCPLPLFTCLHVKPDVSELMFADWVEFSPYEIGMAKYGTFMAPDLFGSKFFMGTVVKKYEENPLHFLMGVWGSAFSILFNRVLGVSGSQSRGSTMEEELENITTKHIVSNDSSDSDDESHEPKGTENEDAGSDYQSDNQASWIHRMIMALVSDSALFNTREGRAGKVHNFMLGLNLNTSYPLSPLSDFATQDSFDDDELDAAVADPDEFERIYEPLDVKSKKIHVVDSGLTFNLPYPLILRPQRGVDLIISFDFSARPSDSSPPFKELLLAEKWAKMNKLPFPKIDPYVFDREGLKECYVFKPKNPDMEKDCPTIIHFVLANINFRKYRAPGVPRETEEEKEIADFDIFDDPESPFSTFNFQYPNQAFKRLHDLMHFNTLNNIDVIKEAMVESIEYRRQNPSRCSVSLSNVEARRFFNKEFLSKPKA
Summary of the method: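 Buffer was 100 mM HEPES pH 7.5 with 90 μM CaCl2, 2 mM DTT and 0.1 mg/ml BSA. Inhibitor was screened at 0.091 mole fraction. Values are average percent inhibition, and 25% or less was scored as no inhibition.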

[3] = target: T3, 85/88 kDa calcium-independent phospholipase A2 (Homo sapiens) (UniProt O60733); assay: Inhibition of human group 6A calcium-independent PLA2 treated in mixed-micelles by modified Dole assay
T3 sequence (whole entry): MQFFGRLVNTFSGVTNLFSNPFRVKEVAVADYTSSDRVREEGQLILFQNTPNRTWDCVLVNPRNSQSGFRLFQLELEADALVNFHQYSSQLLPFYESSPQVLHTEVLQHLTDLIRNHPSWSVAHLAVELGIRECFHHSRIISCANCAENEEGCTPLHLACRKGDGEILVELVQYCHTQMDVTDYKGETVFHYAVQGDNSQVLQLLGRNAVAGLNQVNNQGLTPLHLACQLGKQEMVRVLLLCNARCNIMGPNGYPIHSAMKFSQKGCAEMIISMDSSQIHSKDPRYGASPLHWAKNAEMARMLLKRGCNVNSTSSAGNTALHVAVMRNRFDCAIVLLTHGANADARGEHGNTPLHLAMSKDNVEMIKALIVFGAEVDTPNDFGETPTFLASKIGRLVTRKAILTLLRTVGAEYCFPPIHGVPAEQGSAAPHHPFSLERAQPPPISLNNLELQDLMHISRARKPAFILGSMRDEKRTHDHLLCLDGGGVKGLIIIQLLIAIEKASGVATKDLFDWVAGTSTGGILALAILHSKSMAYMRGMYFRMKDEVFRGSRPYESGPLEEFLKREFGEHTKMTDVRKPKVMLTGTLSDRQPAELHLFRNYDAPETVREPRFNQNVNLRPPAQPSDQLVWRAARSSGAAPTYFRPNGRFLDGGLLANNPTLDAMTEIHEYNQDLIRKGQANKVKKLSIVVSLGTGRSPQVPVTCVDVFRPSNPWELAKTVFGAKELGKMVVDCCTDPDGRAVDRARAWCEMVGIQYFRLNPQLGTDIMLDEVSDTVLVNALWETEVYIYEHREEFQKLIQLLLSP
Summary of the method: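 Typically 7 mole fractions from 0.00091 to 0.091 were tested. XI(50) is the inhibitor mole fraction giving 50% inhibition, from a symmetrical sigmoidal regression of % inhibition versus log concentration.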

[4] = target: T3, 85/88 kDa calcium-independent phospholipase A2 (Homo sapiens); assay: Inhibition of human group 6A calcium-independent PLA2 at 0.091 mole fraction in mixed-micelles by modified Dole assay
[5] = target: T2, Cytosolic phospholipase A2 (Homo sapiens); assay: Inhibition of human group 4A cytosolic PLA2 treated in mixed-micelles by modified Dole assay
Summary of the method: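 Buffer was 100 mM HEPES pH 7.5 containing 90 μM CaCl2, 2 mM DTT and 0.1 mg/ml BSA. About 7 inhibitor mole fractions between 0.00091 and 0.091 were tested. XI(50) came from a symmetrical sigmoidal nonlinear fit of % inhibition versus log inhibitor.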

Work on `O=C(CCCCc1cccc2ccccc12)C(F)(F)F` yielded an inhibition [1] of 31.9%, an inhibition [2] of 77.4% and an XI50 (mole fraction) [3] of 0.0018. The inhibition [4] was 98.7%.
`COc1ccc(CCCCC(=O)C(F)(F)F)cc1` gave an inhibition [1] of less than 25%, an inhibition [2] of 54.3% and an XI50 (mole fraction) [3] of 0.0001. It also gave an inhibition [4] of 99.8%.
For `COc1ccc2cc(CCCCC(=O)C(F)(F)F)ccc2c1`, the inhibition [1] was 41.7%, the inhibition [2] was 85.5% and the inhibition [4] was 92.6%.
`COc1ccc2cc(CCCCC(=O)C(F)(F)C(F)(F)F)ccc2c1` showed an inhibition [1] of 63.1%, an inhibition [2] of 54.7% and an inhibition [4] of 92.5%.
Work on `COc1ccc(CCCCC(=O)C(F)(F)C(F)(F)F)c(OC)c1` yielded an inhibition [1] of 38.7%, an inhibition [2] of 35.6% and an XI50 (mole fraction) [3] of 0.0553. It also gave an inhibition [4] of 95.6%.
Work on `O=C(CCCCc1ccc(C(F)(F)F)cc1)C(F)(F)C(F)(F)F` yielded an inhibition [1] of 36.9%, an inhibition [2] of 62.5% and an XI50 (mole fraction) [3] of 0.0003. It also gave an inhibition [4] of 98.9%.
`O=C(CCCCc1ccc(C(F)(F)F)cc1)C(F)(F)F` was tested, and the inhibition [1] was 30.4%, the inhibition [2] was 83.9% and the XI50 (mole fraction) [3] was 0.0002. The inhibition [4] was 99.9%.
In the case of `O=C(CCCCc1cccc2ccccc12)C(F)(F)C(F)(F)C(F)(F)F`, the inhibition [1] was 57.8%, the inhibition [2] was 60.4% and the inhibition [4] was 76.7%.
With `COc1ccc(CCCCC(=O)C(F)(F)F)cc1OC` the inhibition [1] was less than 25%, the inhibition [2] was 28.8% and the inhibition [4] was 62.5%.
In the case of `COc1ccc(CCCCC(=O)C(F)(F)F)c(OC)c1`, the inhibition [1] was less than 25%, the inhibition [2] was 64.3% and the inhibition [4] was 89.6%.
Molecule `O=C(CCCc1ccccc1)C(F)F` has an inhibition [1] of less than 25%, an inhibition [2] of less than 25% and an inhibition [4] of 86.5%.
`COc1ccc(CCCCC(=O)C(F)(F)C(F)(F)F)cc1OC` gave an inhibition [1] of less than 25%, an inhibition [2] of less than 25% and an inhibition [4] of 78.3%.
`O=C(CCCCc1ccc2c(c1)OCO2)C(F)(F)C(F)(F)F` was tested, and the inhibition [1] was 29.4%, the inhibition [2] was 38.3% and the XI50 (mole fraction) [3] was 0.0019. For the same molecule, the inhibition [4] was 99.5%.
`COc1ccc(CCCCC(=O)C(F)(F)C(F)(F)F)cc1` showed an inhibition [1] of 32.8%, an inhibition [2] of less than 25% and an XI50 (mole fraction) [3] of 0.0001. The inhibition [4] was 99.8%.
Work on `O=C(CCCCc1ccc(F)cc1)C(F)(F)C(F)(F)F` yielded an inhibition [1] of 29.3%, an inhibition [2] of less than 25% and an XI50 (mole fraction) [3] of 0.0003. It also gave an inhibition [4] of 98.2%.
With `O=C(CCCCc1ccccc1)C(F)F` the inhibition [1] was less than 25%, the inhibition [2] was less than 25% and the inhibition [4] was 87.4%.
In the case of `O=C(CCCCc1ccc(-c2ccccc2)cc1)C(F)(F)C(F)(F)F`, the inhibition [1] was 38.3%, the inhibition [2] was 72.6% and the XI50 (mole fraction) [3] was 0.0134. The inhibition [4] was 94.6%.
In the case of `COc1ccccc1CCCCC(=O)C(F)(F)C(F)(F)F`, the inhibition [1] was 39.1%, the inhibition [2] was 30.5% and the XI50 (mole fraction) [3] was 0.0263. For the same molecule, the inhibition [4] was 95.5%.
Molecule `O=C(CCCCc1ccc(F)cc1)C(F)(F)F` has an inhibition [1] of less than 25%, an inhibition [2] of 41.4% and an XI50 (mole fraction) [3] of 0.0002. For the same molecule, the inhibition [4] was 98.5%.
With `O=C(CCc1ccccc1-c1ccccc1)C(F)(F)C(F)(F)F` the inhibition [2] was less than 25% and the inhibition [4] was 90.4%.
With `O=C(CCCCc1ccc2c(c1)OCO2)C(F)(F)F` the inhibition [1] was less than 25%, the inhibition [2] was 41.2% and the XI50 (mole fraction) [3] was 0.0025. It also gave an inhibition [4] of 98.7%.
`O=C(CCCCc1ccc(-c2ccccc2)cc1)C(F)(F)F` was tested, and the inhibition [1] was 40.5%, the XI50 (mole fraction) [5] was 0.0074 and the inhibition [2] was 96.5%. For the same molecule, the XI50 (mole fraction) [3] was 0.0189 and the inhibition [4] was 97.9%.
For `O=C(CCc1ccccc1-c1ccccc1)C(F)(F)F`, the inhibition [2] was less than 25% and the inhibition [4] was 75%.
For `COc1ccccc1CCCCC(=O)C(F)(F)F`, the inhibition [1] was less than 25%, the inhibition [2] was 58.9% and the inhibition [4] was 82.8%.
With `O=C(CCCCc1cccc2ccccc12)C(F)(F)C(F)(F)F` the inhibition [1] was 29.4%, the inhibition [2] was 64% and the XI50 (mole fraction) [3] was 0.0034. For the same molecule, the inhibition [4] was 96.4%.
